From ChEMBL document CHEMBL4513216, “Probing the Open Global Health Chemical Diversity Library for Multistage-Active Starting Points for Next-Generation Antimalarials” (ACS Infect Dis, 2020)

test: Toxicity liver stage against HepG2, at 10uM; assay type: cell-based; parameters: test concentration 10 uM, cell line HepG2-A16-CD81EGFP; settings: human, HepG2-A16-CD81EGFP cells; read-out: INHIBITION
In short: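 Uninfected HepG2-A16-CD81EGFP cells, 3 × 10^3 per well, 1536-well, plated on prespotted compound at 10 μM final, parasite-free screening media added to match infected plates; puromycin 10 μM positive, DMSO 0.5% negative; run in parallel with 48 h PbLuc assay at 37 °C, 5% CO2; viability by CellTiter-Glo luminescence, normalized to controls.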

Structure (SMILES) | cytotoxicity at 10 µM
Cc1cc2nc(CO[C@H]3CN(C4CCCCC4)C[C@H]3F)[nH]c2cc1C | -17.5%
FC(F)(F)c1ccc2nc([C@H]3CCN(C4CCC4)C3)[nH]c2c1 | 8.04%
CNCc1cn(C[C@H]2C[C@@H]3CCN2C[C@@H]3C(=O)NC2CCCCC2)nn1 | 1.73%
Cn1cnc2cc(CCC(=O)Nc3nc[nH]n3)ccc21 | 4.44%
Cc1ccccc1NC(=O)Nc1cc(N2CCCC2)ncn1 | -7.73%
O=C(NCCN1CCCC1)c1nc2c(o1)CN(c1ncccn1)C2 | 1.24%
COCC(=O)N1CCC2(CC1)CC(N1CCN(C)CC1)CO2 (stereo not drawn) | -1.25%
CN1C(=O)CC2(CCN(Cc3cnn(C)c3)CC2)c2ccccc21 | 15.7%
Cc1cnc(CNC(=O)c2cc3c(s2)CCN3S(C)(=O)=O)cn1 | 2.22%
O=C(C1CN(CC2CC2)CC12CCOCC2)N1CCCC1 (stereo not drawn) | 7.28%
COC1COC2(CCN(C(=O)c3cocn3)CC2)C1 (stereo not drawn) | 9.64%
CN1CCN(C(=O)[C@H]2C[C@H]3[C@H](CCN3Cc3nccs3)O2)CC1 | 1.73%
CCc1c(C(=O)O)nnn1-c1ccc(C)cc1C | -5.11%
CNc1oc(-c2cc(S(=O)(=O)N3CCCCCC3)c(C)o2)nc1C#N | -5.28%
Cc1nn(CC(=O)O)c2nccc(-c3ccc(F)cc3)c12 | -4.17%
Cc1cc(-c2cnc(N3CCNC(=O)C3)nc2-c2cccnc2C)on1 | -6.9%
Cc1ccc(-c2cc(N)c(=O)n(CC(=O)NCC3CCCCC3)n2)s1 | 2.44%
Cc1cc(C2CCCN2C(=O)c2ccc(OCC(N)=O)cc2)no1 (stereo not drawn) | -43.9%
COCc1c(Br)cccc1NC(=O)CC(F)(F)F | 2.38%
Cn1cc(S(=O)(=O)Nc2ccc3[nH]c(C4CCC4)nc3c2)cn1 | -8.36%
Cc1noc(C2CCCN(C(=O)c3cccc(Cl)c3)C2)n1 (stereo not drawn) | -1.58%
CCc1noc(CNc2cc3c(cc2Cl)OCCO3)n1 | -0.18%

Structure (SMILES) | cytotoxicity at 10 µM
COc1ccc2c(c1)CCCN(CC(=O)NCC1CCCO1)C2 (stereo not drawn) | -12%
O=C(Cc1ccc2c(c1)CCC2)NC1CCN(Cc2ccccc2)CC1 | 1.88%
CCOc1cc(Cl)ccc1CNC(=O)c1ccc(=O)n(C)c1 | -4.01%
COc1cccc(CN(C)C(C)C(=O)Nc2nc(C)c(C)s2)c1 (stereo not drawn) | 9.74%
CCc1cnc(CN(C)C(=O)NC2CCN(CC3CC3)C2)s1 (stereo not drawn) | -3.86%
COCCN(Cc1ccc(F)cc1Cl)C(=O)c1csnn1 | 11.6%
O=C(CCc1ccncc1)Nc1ccc(OCC2CC2)cc1 | -2.56%
COc1cc2c(cc1OC)S(=O)(=O)N(Cc1ccccc1C)C2=O | 10.3%
CC(C)C(=O)N1CCN(CCOc2cccc(C#N)c2)CC1 | 10.8%
CC1C(=O)Nc2cccnc2N1S(=O)(=O)c1cc(F)cc(F)c1 (stereo not drawn) | -5.26%
COc1ccc(Cl)cc1CNC(=O)CN1CCC2(CCOC2)C1 (stereo not drawn) | -61.7%
Cc1ccc(C2CCCCCN2CCNS(C)(=O)=O)o1 (stereo not drawn) | 0.395%
CCN(C)S(=O)(=O)NCC(O)c1cc2ccccc2s1 (stereo not drawn) | -8.26%
CN1CCN(C(=O)Cc2ccc(S(=O)(=O)C(F)F)cc2)CC1 | 12%
Cc1cc(F)c(S(=O)(=O)Nc2ccn(CCC#N)n2)cc1F | 17.3%
Cc1cccc(N2CCN(C(=O)CCCC(=O)N(C)C)C(C)C2)n1 (stereo not drawn) | 14.6%
CCS(=O)(=O)NCCNCc1cc(F)ccc1Br | 1.58%
CC(C)C(=O)N1CCN(CC(O)c2cc(Cl)ccc2Cl)CC1 (stereo not drawn) | 3.41%
CC(C)(C)c1cnc(CN2CCC(NC(=O)Nc3ccccc3)CC2)o1 | -12.3%
CN(C)C(=O)NCC1CC2(CO1)CN(c1nncs1)C2 (stereo not drawn) | -96.3%
O=C(CC(F)(F)F)N1CCC2(CCCN(c3nncs3)C2)C1 (stereo not drawn) | -105%
Cn1cnc(-c2nc(C(=O)NCCN3CCCC3)c3ccccn23)c1 | -109%

Structure (SMILES) | cytotoxicity at 10 µM
O=C(c1cnccn1)N1CCc2c(COCC3CC3)cncc2C1 | -72.4%
CN1CCCCC1C(=O)N1CCN(c2ccccc2C#N)CC1 (stereo not drawn) | -6.85%
O=C(O)[C@@H]1CN(C(=O)CSCCN2CCCC2)C[C@H]1c1ccccc1 | -12.1%
CCN(Cc1c(F)cccc1Cl)c1cc(C2CCNCC2)nc(C)n1 | 5.16%
Cc1cnc(CNc2ncc(C)c(-c3cnn(C)c3)n2)cn1 | 7.86%
CCOc1cc2c(cc1CN1CCC3(CC1)CNC(=O)C3)CCC2 | -2.04%
CCc1ccc(CN2CCN(CCOC)[C@@H]3CS(=O)(=O)C[C@@H]32)cc1 | -5.72%
COc1cccc(CN(C)Cc2[nH]c3ccccc3c2C)c1O | 3.38%
COC[C@]1(O)CCN(C2CCN(c3ccc(F)c(F)c3)CC2)CC1(C)C | -3.85%
Cc1ccccc1OCC(O)C(=O)N1CCC2(CC1)CN(C)C(=O)O2 (stereo not drawn) | -47.6%
CCCn1cc(C(=O)NC2CCN(CC(=O)NC3CC3)CC2)c(C)n1 | 2.29%
COc1cc(C2CC(=O)NCc3nc4sccn4c32)cc(OC)c1O (stereo not drawn) | -0.966%
O=C(NCCc1ccc(Cl)cc1)c1coc(CN2CCOCC2)c1 | 0.383%
CCCOc1cc(Cl)c(CN2CCNC(C(=O)NC3CC3)C2)cc1OC (stereo not drawn) | 0.508%
Cc1ncsc1CCCNC(=O)C1CC2(CCNCC2)CN1C (stereo not drawn) | 9.18%
CC(C)=CCCC1(C)CCC(=O)N(CCc2csc(N)n2)C1 (stereo not drawn) | -4.27%
CN(Cc1ccsc1)C(=O)c1n[nH]c(N)c1-c1ccccc1 | -6.27%
CCN1CCC(N2C[C@@H](C(=O)O)[C@H](c3cccc(OC)c3)C2)CC1 | -2.85%
COCc1nc(CNC(=O)C(C)n2ccnc2C(C)C)no1 (stereo not drawn) | -0.376%
COCc1noc(CN2C[C@H](NS(C)(=O)=O)[C@@H](C3CC3)C2)n1 | 1.67%
Cc1c(-c2c(-c3ccccc3)ncn2[C@@H](C(=O)O)[C@H](C)O)cnn1C | -7.67%
CN(Cc1cc[nH]n1)C(=O)c1cn(Cc2ccccc2Cl)nn1 | 7.59%

Structure (SMILES) | cytotoxicity at 10 µM
CCC[C@@H]1CN(Cc2cc(OC)c3c(c2)OCO3)C[C@H]1C(=O)O | -0.778%
O=C(c1ccnc(-n2cnnc2)c1)N1CCCC2(CCOC2)C1 (stereo not drawn) | -15.1%
CCc1ccc(NC(=O)C2CCN(C(=O)COC)CC2)cc1 | 0.929%
COc1ccc(-c2n[nH]cc2CN(C)CCc2scnc2C)c(F)c1 | 3.06%
COC(=O)N1CCC2(CC1)CC(c1ccccc1)CN(C)C2 (stereo not drawn) | 2.09%
O=C(Nc1cccc(CNCc2cccnc2)c1)C1CCCC1 | -9.27%
CCN1CCN(C(=O)c2ccc(Cn3ccccc3=O)o2)CC1 | -9.39%
O=C(COCC(F)(F)F)N1CCCC(n2cccn2)C1 (stereo not drawn) | -6.28%
COc1c(CNC(c2ccccc2)c2nccn2C)c(C)nn1C (stereo not drawn) | -3.16%
CCOc1ccccc1C(CC(=O)Nc1ncc(C)s1)NC(C)=O (stereo not drawn) | -15.3%
O=C(c1cccc2c1OCCO2)N1CCCC1Cn1cccn1 (stereo not drawn) | -10.7%
COC(=O)c1cccn1C1CCN(C(=O)c2cc(F)ccc2F)CC1 | -9.62%
Cc1ccc(N(C)C2CCN(C(=O)c3ccsc3)CC2)nn1 | -12.1%
Cc1cc(C)n(CC2CCCN2CCc2ccncc2)n1 (stereo not drawn) | -15.5%
CC(C)c1nn(C)c(N(C)C)c1CNCc1ccccc1CN(C)C | 1.53%
CN(C)C(=O)CN1CCN(C(=O)Cc2csc(-c3ncccn3)n2)CC1 | -8.52%
O=C1C(NS(=O)(=O)c2cc(F)cc(F)c2)CCN1Cc1ccccc1 (stereo not drawn) | -10%
CCCNC(=O)C1CCN(Cc2csc(C(C)(C)C)n2)CC1 | -9.11%
CS(=O)(=O)c1ccc(CNC2CCCN(c3cccnn3)C2)cc1 (stereo not drawn) | 1.3%
OCC1CCCN1c1cc(N2CCC(OC3CCCC3)CC2)ncn1 (stereo not drawn) | -2.43%
CNC(=O)N1CCC2(CC1)CN(C)Cc1cc(F)ccc12 | 4.16%
CN(CCO)CC1COCCN1C(=O)CCC1CCCC1 (stereo not drawn) | -9.83%

Structure (SMILES) | cytotoxicity at 10 µM
Cc1ccc(CN2CCc3nnc(COCCN(C)C)n3CC2)o1 | 2.9%
CCN1CCN(C)C(=O)C12CCN(Cc1cccc(C)c1)CC2 | -2.95%
COCCN1CCCC2(CCN(c3ccsc3)C2=O)C1 (stereo not drawn) | -79.6%
CN(C)C(=O)CO[C@H]1CN(Cc2ccoc2)[C@@H]2COC[C@H]12 | 6.17%
O=C1C[C@@H]2[C@H](CCN2Cc2ccco2)N1c1ccsc1 | 8.55%
COCCN1CCN(C)C2(CCN(C(=O)c3ccnnc3)CC2)C1=O | 11.6%
COCCN1CCO[C@@H]2CN(S(=O)(=O)c3cccnc3)C[C@@H]2C1 | 16.3%
COCCN1CCC2(CC1)CN(C(=O)c1ccccc1)CCO2 | 1.61%
O=C([C@H]1CCS(=O)(=O)[C@@H]2CN(CCc3ccccc3)C[C@H]12)N1CCCC1 | 0.688%
CC(=O)N1CCC2(CN(CC3CCCC3)C2)C1 | 2.05%
O=C(c1cnccn1)N1CCOC2(CCCN(c3ncccc3F)C2)C1 (stereo not drawn) | 0.199%
Cc1noc(C)c1CN1C[C@@H]2COC[C@@H](C(=O)N3CCCCO3)[C@@H]2C1 | -71.7%
CCN1CC(=O)NCC12CCN(C(=O)c1ccno1)C2 (stereo not drawn) | -2.75%
CC(=O)N1CCO[C@@H]2CN(Cc3cccc(Cl)c3)C[C@@H]2C1 | -104%
Cc1noc(C)c1CN1CC2(CCCCN2C)CC1=O (stereo not drawn) | 2.75%
O=C(CO)N1CCOC2(CCCN(c3ncc(F)cn3)C2)C1 (stereo not drawn) | 12.4%
CN(C)CCn1c2c(ccc1=O)CC(NC(=O)NC1CCCC1)CC2 (stereo not drawn) | -0.913%
CC(=O)NCc1noc2c1CN(CCN1CCCC1)CC2 | -5.46%
Cc1ccc(CN2C[C@@H]3C[C@H](C(=O)NCc4cccnc4)[C@H](C2)O3)o1 | 3.82%
Oc1cccc(CN2C[C@@H]3CC[C@H]2CN(Cc2ccc(F)cc2)C3)c1 | -135%
